From ChEMBL document CHEMBL2401654, “Synthesis, characterization, and biological assessment of the four stereoisomers of the H(3) receptor antagonist 5-fluoro-2-methyl-N-[2-methyl-4-(2-methyl[1,3']bipyrrolidinyl-1'-yl)phenyl]benzamide” (Bioorg Med Chem Lett, 2013)
Values after ≈ are worked out from the molar mass of the structure shown.

How the values were obtained:
[1] = Ratio of AUC (0 to 24 hrs) in C57BL/6 mouse brain to AUC (0 to 24 hrs) in C57BL/6 mouse plasma at 10 mg/kg, po; assay type: ADME, organism-based; parameters: dose 10 mg/kg, route oral; settings: read-out: Ratio AUC
How it was run: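 Male C57BL/6 mice were given a single oral dose of 10 mg/kg, formulated at 1 mg/mL in 5% DMSO/0.5% MC/0.2% tween 80. Compound levels were measured in plasma and brain over time. The brain-to-plasma ratio was calculated from AUC0-24 values.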

[2] = Cmax in C57BL/6 mouse plasma at 10 mg/kg, po; assay type: ADME, organism-based; parameters: dose 10 mg/kg, route oral
How it was run: (§1)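 Male C57BL/6 mice were dosed orally at 10 mg/kg, formulated at 1 mg/mL in 5% DMSO/0.5% MC/0.2% tween 80. Plasma and brain were sampled for PK parameters. Brain to plasma ratio was based on AUC0-24.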

[3] = target: Histamine H3 receptor (Homo sapiens, UniProt Q9Y5N1); experiment: Displacement of [3H]N-alpha-methylhistamine from recombinant human histamine H3 receptor transfected in CHO cell membranes after 1 hr by scintillation counting analysis
Chain of Histamine H3 receptor (Q9Y5N1 whole entry): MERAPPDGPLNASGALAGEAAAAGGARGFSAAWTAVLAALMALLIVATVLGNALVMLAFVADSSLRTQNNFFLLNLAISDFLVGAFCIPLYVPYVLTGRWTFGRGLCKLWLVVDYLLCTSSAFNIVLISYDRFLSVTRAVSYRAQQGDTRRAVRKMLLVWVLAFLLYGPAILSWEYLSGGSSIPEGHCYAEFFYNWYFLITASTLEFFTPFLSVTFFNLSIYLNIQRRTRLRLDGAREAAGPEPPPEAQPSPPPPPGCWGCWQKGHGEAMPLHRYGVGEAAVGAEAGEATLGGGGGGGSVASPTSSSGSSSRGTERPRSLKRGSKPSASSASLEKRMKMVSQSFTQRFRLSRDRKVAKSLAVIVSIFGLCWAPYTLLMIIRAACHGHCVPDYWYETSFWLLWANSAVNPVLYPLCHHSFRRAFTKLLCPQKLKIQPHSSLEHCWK
How it was run: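 Radioligand displacement of [3H]N-α-methylhistamine using membranes from CHO cells stably transfected with recombinant human or rat H3 receptor. Ki is presented as a range of multiple experiments (n ≥ 3).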

[4] = Ratio of AUC (0 to 24 hrs) in C57BL/6 mouse brain to AUC (0 to 24 hrs) in C57BL/6 mouse plasma at 2 mg/kg, iv; assay type: ADME, organism-based; parameters: dose 2 mg/kg, route intravenous; settings: read-out: Ratio AUC
How it was run: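 Male C57BL/6 mice were given a single intravenous dose of 2 mg/kg, formulated at 1 mg/mL in 50% 1-methyl-2-pyrrolidinone in saline. Plasma and brain exposure profiles were collected, and the brain-to-plasma ratio was derived from the AUC values of the two tissues.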

[5] = target: T1, Cytochrome P450 1A2 (Homo sapiens, UniProt P05177); experiment: Inhibition of CYP1A2 (unknown origin); assay type: ADME
T1 sequence (P05177 whole entry): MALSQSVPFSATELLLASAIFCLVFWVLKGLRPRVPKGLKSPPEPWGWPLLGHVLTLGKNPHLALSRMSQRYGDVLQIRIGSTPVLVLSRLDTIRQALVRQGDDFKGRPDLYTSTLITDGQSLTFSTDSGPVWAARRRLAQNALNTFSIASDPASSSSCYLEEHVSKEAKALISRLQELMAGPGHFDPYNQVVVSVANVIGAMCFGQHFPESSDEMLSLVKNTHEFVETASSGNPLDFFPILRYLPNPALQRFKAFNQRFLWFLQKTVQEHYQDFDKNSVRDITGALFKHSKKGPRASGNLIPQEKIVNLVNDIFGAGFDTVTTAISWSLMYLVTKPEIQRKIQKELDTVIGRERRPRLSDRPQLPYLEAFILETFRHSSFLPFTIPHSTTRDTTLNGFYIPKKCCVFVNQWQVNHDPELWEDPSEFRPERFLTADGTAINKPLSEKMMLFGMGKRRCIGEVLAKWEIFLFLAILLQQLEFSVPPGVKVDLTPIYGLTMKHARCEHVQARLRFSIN

[6] = Partition coefficient, log P of the compound; assay type: physicochemical; settings: octanol/water
[7] = Drug metabolism in mouse liver microsomes at 5 uM after 20 mins; assay type: ADME, Microsome; settings: read-out: Drug metabolism
How it was run: (§2)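 Substrate at 5 µM incubated at 37 °C for 20 min with in-house liver microsome preparations (human, mouse or rat). Reported as the percentage of parent compound metabolized.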

[8] = Half life in C57BL/6 mouse brain at 10 mg/kg, po; assay type: ADME, organism-based; parameters: dose 10 mg/kg, route oral; how it was run: as §1
[9] = Solubility of the compound in PBS buffer at pH 7.4; assay type: physicochemical
How it was run: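 Solubility measured in PBS at pH 7.4.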

[10] = test system: Mus musculus; experiment: Toxicity in mouse assessed as appearance of abnormal clinical signs at 3 to 30 mg/kg, po after 1 week; assay type: organism-based; parameters: dose 3-30 mg/kg, route oral; settings: in vivo, 168 h
How it was run: (§3)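 Behavioral safety study in mice given single oral doses of 3, 10 and 30 mg/kg. Tremors, tail pinch response, body temperature, pupil size and body weight were scored at 2 and 6 h post dose. Clinical signs were observed over one week after dosing.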

[11] = Volume of distribution at steady state in C57BL/6 mouse at 2 mg/kg, iv; assay type: ADME, organism-based; parameters: dose 2 mg/kg, route intravenous; settings: in vivo, read-out: Vdss
How it was run: (§4)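 Male C57BL/6 mice received a single intravenous dose of 2 mg/kg, formulated at 1 mg/mL in 50% 1-methyl-2-pyrrolidinone in saline. Plasma and brain concentrations were followed to derive PK parameters. Brain to plasma ratio was calculated from AUC.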

[12] = Half life in C57BL/6 mouse plasma at 10 mg/kg, po; assay type: ADME, organism-based; parameters: dose 10 mg/kg, route oral; how it was run: as §1
[13] = Drug metabolism in human liver microsomes at 5 uM after 20 mins; assay type: ADME, Microsome; settings: read-out: Drug metabolism; how it was run: as §2
[14] = AUC (0 to infinity) in C57BL/6 mouse brain at 2 mg/kg, iv; assay type: ADME, organism-based; parameters: time infinity, dose 2 mg/kg, route intravenous; how it was run: as §4
[15] = test system: Mus musculus; experiment: Toxicity in mouse assessed as effect on pupil size at 3 to 30 mg/kg, po; assay type: organism-based; parameters: dose 3-30 mg/kg, route oral; settings: in vivo; how it was run: as §3
[16] = test system: Mus musculus; experiment: Toxicity in mouse assessed as effect on body weight at 3 to 30 mg/kg, po; assay type: organism-based; parameters: dose 3-30 mg/kg, route oral; settings: in vivo; how it was run: as §3
[17] = target: Cytochrome P450 3A4 (Homo sapiens, UniProt P08684); experiment: Inhibition of CYP3A4 (unknown origin); assay type: ADME
Chain of Cytochrome P450 3A4 (P08684 whole entry): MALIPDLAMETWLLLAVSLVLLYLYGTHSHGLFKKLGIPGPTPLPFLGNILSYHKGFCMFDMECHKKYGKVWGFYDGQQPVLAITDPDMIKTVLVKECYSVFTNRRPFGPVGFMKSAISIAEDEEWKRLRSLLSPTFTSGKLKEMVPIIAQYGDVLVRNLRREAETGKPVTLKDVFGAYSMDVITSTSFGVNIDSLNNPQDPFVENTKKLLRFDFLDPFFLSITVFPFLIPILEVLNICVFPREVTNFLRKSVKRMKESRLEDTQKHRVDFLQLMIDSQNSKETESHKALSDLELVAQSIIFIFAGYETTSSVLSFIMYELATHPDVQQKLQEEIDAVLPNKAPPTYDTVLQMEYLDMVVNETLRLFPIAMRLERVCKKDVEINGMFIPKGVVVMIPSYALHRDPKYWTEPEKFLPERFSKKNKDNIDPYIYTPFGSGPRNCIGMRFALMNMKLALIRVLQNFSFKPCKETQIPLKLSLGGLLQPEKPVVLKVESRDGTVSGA

[18] = Clearance in C57BL/6 mouse at 2 mg/kg, iv; assay type: ADME, organism-based; parameters: dose 2 mg/kg, route intravenous; settings: in vivo; how it was run: as §4
[19] = Cmax in C57BL/6 mouse brain at 2 mg/kg, iv; assay type: ADME, organism-based; parameters: dose 2 mg/kg, route intravenous; how it was run: as §4
[20] = AUC (0 to infinity) in C57BL/6 mouse plasma at 10 mg/kg, po; assay type: ADME, organism-based; parameters: time infinity, dose 10 mg/kg, route oral; how it was run: as §1
[21] = target: Histamine receptor H3 (Macaca mulatta, UniProt Q865E1); experiment: Displacement of [3H]N-alpha-methylhistamine from recombinant rhesus monkey histamine H3 receptor transfected in CHO cell membranes after 1 hr by scintillation counting analysis
Chain of Histamine receptor H3 (Q865E1 whole entry): as the sequence (Q9Y5N1 whole entry) above, with D148N, A240G, V282A, A289T, T290A, V300A, H442Q counted along it

[22] = target: hERG (KCNH2) (Homo sapiens, UniProt Q12809); experiment: Inhibition of human ERG transfected in CHO cells at 10 uM by patch clamp assay relative to control; assay type: cell-based; settings: CHO cells transfected with human ERG
Chain of hERG (KCNH2) (Q12809 whole entry): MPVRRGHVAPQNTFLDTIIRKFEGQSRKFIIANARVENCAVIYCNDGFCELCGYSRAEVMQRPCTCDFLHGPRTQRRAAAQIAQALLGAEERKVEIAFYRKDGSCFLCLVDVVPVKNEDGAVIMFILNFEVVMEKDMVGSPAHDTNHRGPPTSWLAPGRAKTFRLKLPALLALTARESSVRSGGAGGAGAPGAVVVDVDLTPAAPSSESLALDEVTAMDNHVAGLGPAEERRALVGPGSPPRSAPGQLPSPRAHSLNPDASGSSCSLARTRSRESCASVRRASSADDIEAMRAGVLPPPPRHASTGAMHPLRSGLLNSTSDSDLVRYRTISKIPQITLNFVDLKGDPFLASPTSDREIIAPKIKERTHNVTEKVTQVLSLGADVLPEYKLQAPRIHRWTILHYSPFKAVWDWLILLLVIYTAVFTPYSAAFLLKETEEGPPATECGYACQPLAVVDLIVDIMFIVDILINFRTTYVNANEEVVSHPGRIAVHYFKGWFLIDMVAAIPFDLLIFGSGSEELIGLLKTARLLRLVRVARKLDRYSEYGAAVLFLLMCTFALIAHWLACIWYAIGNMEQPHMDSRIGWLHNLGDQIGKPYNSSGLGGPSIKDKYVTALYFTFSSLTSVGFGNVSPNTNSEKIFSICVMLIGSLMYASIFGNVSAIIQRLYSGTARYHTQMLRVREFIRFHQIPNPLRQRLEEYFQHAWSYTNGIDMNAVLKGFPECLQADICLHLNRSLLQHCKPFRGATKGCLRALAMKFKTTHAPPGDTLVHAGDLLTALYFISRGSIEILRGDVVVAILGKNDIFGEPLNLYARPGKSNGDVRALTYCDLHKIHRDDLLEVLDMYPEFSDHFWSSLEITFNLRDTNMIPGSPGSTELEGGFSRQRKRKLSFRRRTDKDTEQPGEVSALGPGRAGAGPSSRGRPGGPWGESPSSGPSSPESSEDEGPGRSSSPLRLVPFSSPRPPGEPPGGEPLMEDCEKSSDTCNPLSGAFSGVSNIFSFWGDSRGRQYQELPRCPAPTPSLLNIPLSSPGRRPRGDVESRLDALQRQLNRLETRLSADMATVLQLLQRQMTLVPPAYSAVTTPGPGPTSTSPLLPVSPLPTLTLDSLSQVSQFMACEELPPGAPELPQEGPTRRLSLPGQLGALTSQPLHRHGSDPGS
How it was run: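 Whole-cell patch clamp on CHO cells stably transfected with the human ERG gene.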

[23] = target: T2, Cytochrome P450 2B6 (Homo sapiens, UniProt P20813); experiment: Inhibition of CYP2B6 (unknown origin); assay type: ADME
T2 sequence (P20813 whole entry): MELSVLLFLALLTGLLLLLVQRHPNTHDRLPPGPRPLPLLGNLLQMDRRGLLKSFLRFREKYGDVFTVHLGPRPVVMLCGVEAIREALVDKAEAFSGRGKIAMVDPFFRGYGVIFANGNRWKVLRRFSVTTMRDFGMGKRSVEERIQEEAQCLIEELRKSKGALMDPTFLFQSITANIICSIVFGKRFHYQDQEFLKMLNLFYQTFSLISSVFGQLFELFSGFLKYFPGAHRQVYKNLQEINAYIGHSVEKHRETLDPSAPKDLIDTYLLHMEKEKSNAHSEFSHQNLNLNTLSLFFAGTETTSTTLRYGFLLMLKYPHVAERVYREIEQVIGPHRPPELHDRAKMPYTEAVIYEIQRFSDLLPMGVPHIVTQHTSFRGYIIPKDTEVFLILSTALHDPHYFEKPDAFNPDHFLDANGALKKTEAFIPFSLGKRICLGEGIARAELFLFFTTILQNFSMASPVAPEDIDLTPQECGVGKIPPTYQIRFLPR

Cc1cc(N2CC[C@H](N3CCC[C@@H]3C)C2)ccc1NC(=O)c1cc(F)ccc1C
Kp [1]: 4.6
Cmax [2]: 1310 ng/mL
Ki [3]: 3.4 nM
Kp [4]: 4.7
IC50 [5]: > 30000 nM
logP [6]: 3.55
metabolised at 20 min, 5 µM [7]: 19%
half-life [8]: 3.5 h
solubility [9]: 293 µg/mL (≈ 742 µM)
Activity [10]: Non-toxic
Vd [11]: 5.2 L/kg
half-life [12]: 3.6 h
metabolised at 20 min, 5 µM [13]: 3%
AUC(0-inf) [14]: 2600 ng·h/mL
Activity [15]: Non-toxic
Activity [16]: Non-toxic
IC50 [17]: > 30000 nM
clearance [18]: 60 mL/min/kg
Cmax [19]: 4820 ng/mL
AUC(0-inf) [20]: 4000 ng·h/mL
Ki [21]: 2.5 nM
inhibition at 10 µM [22]: 84.3%
IC50 [23]: > 30000 nM
